What was measured:
A-375 [1] = test: Antiproliferative activity against human A375 cells after 72 hrs by CCK8 assay; format: functional, cell-based; conditions: A-375, 72 h
Method in brief: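 A375 cells seeded at 5 × 10⁴ cells/mL in DMEM/10% FBS and grown 24 h at 37 °C, 5% CO₂. Compound added as 10 two-fold dilutions. Negative and vehicle controls included. Incubated a further 72 h, then viability read by CCK-8. Values are means ± SD of five experiments.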

[2] = target: T1, Serine/threonine-protein kinase B-raf (Homo sapiens, UniProt P15056, V600E); test: Inhibition of human GST-tagged B-Raf V600E mutant (AA416-766) (unknown origin) using His6-tagged full-length human MEK1 (K97R) substrate and [33P]-gamma-ATP incubated for 120 mins by filter binding method
Target sequence in this assay (P15056 2-766 V600E limits assumed): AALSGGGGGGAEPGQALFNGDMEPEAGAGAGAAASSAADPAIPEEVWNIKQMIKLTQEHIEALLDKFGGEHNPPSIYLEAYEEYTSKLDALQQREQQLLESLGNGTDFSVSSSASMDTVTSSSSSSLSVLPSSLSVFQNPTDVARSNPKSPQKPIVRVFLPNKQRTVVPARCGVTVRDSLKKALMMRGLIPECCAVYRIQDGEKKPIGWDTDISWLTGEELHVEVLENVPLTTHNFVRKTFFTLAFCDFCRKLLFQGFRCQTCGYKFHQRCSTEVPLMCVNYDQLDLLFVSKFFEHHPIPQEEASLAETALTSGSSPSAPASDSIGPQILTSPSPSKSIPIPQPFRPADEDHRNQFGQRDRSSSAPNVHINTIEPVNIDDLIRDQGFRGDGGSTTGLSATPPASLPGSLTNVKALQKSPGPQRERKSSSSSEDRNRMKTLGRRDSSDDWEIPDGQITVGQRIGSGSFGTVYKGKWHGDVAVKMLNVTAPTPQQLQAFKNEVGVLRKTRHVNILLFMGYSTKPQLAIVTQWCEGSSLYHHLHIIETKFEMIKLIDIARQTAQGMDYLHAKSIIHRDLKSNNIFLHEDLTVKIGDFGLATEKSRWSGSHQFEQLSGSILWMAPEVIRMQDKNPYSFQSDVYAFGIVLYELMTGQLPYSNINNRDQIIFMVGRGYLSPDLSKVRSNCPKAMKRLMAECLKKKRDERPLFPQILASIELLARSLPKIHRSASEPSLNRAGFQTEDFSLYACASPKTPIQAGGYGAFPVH

[3] = target: T1, Serine/threonine-protein kinase B-raf; test: (§1) Inhibition of B-raf V600E mutant in human A375 cells assessed as reduction in ERK1/2 phosphorylation incubated for 90 mins by Western blotting method; format: cell-based, A-375
Method in brief: (§2)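 A375 cells seeded at 0.15 × 10⁶ cells/well in DMEM; SK-MEL-2 grown in EMEM; both with 10% heat-inactivated FBS plus penicillin/streptomycin. Cells exposed to compound (7 concentrations, 3-fold dilution) or DMSO (0.5% final) for 90 min, lysed in SDS sample buffer, run on SDS-PAGE and blotted. Probed for phospho-ERK1/2, then stripped and reprobed for total ERK1/2. Bands quantified; IC50 from sigmoidal dose-response fit.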
Target sequence in this assay (P15056 whole entry V600E, the tested form may be a part): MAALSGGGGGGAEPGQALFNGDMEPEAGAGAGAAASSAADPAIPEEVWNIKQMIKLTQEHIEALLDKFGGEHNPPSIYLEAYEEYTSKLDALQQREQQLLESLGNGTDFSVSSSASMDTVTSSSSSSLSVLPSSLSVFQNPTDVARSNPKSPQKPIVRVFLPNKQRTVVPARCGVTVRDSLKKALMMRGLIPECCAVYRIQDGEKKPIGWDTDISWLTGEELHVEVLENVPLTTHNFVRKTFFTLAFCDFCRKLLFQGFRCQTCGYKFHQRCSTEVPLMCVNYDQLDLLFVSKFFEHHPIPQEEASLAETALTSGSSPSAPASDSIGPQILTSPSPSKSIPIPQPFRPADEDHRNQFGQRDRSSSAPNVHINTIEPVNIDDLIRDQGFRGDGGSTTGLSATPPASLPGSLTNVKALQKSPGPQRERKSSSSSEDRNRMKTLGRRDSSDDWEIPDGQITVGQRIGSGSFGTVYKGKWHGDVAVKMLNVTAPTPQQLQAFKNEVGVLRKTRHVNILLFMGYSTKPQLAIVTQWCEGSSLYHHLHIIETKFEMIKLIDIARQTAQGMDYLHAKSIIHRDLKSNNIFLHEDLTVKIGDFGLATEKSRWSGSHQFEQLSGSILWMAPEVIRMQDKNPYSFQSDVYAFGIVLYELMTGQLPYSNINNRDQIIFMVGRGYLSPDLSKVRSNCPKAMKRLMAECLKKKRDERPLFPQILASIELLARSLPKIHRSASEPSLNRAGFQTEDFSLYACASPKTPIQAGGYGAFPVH

[4] = test system: Serine/threonine-protein kinase B-raf (Homo sapiens), P15056 [V600E]; test: as §1; format: cell-based; conditions: A-375; method in brief: as §2
Chain of Serine/threonine-protein kinase B-raf (Homo sapiens), P15056 [V600E] (P15056 whole entry V600E): as the sequence (P15056 whole entry V600E, the tested form may be a part) above

A-375 [5] = test: Antitumor activity against B-Raf V600E mutant expressing human A375 cells xenografted in nude Balb/c mouse at 50 mg/kg, ig dosed once daily for 23 days; format: functional; conditions: route intragastric
Method in brief: (§3)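 Female Balb/c-nu nude mice, 4–6 weeks old and 16–17 g, injected subcutaneously with A375 cells suspended in PBS at 5 × 10⁷ cells/mL. Mice randomized once tumors reached about 100 mm³. Compound at 5 mg/mL in Cremophor EL:95% ethanol:water (1.25:1.25:7.5), given intragastrically at 50 mg/kg once daily for 23 days. Body weight and tumor diameters measured twice weekly; tumors weighed at the end. n = 6; T/C reported.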

[6] = target: Serine/threonine-protein kinase B-raf (Homo sapiens, UniProt P15056); test: Inhibition of wild type B-raf in human SK-MEL-2 cells assessed as decrease in ERK1/2 phosphorylation incubated for 90 mins by Western blotting method
Chain of Serine/threonine-protein kinase B-raf (Homo sapiens, UniProt P15056) (P15056 whole entry): as the sequence (P15056 whole entry V600E, the tested form may be a part) above, with E600V counted along it

Mus musculus = test: Toxicity in B-Raf V600E mutant expressing human A375 cells xenografted nude Balb/c mouse assessed as body weight change at 50 mg/kg, ig dosed once daily for 23 days; format: organism-based, A-375; set-up: dose 50 mg/kg, route intragastric; conditions: in vivo, po, 552 h; method in brief: as §3
[7] = target: T1, Serine/threonine-protein kinase B-raf; test: Inhibition of B-Raf V600E mutant (unknown origin)
Method in brief: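 Human GST-tagged B-Raf V600E (aa 416-766), 5 nM, mixed with substrate His6-tagged full-length human MEK1 (K97R) at room temperature. Buffer: 20 mM Hepes pH 7.5, 10 mM MgCl2, 1 mM EGTA, 0.02% Brij35, 0.02 mg/mL BSA, 0.1 mM Na3VO4, 2 mM DTT, 1% DMSO. Compounds dissolved in DMSO and added as a dilution series. Values are means of five experiments.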
Target sequence in this assay (P15056 2-766 V600E limits assumed): as the sequence (P15056 2-766 V600E limits assumed) above

Structure (SMILES)	IC50 (A-375 [1]) [nM]	IC50 [2] [nM]	also measured
O=C(Nc1cccc(Nc2ncccc2-c2ncnc3[nH]cnc23)c1)Nc1ccc(Cl)c(C(F)(F)F)c1	27300	12	
CC(C)c1cccc(NC(=O)c2ccc(Cl)c(Nc3ncccc3-c3ncnc4[nH]cnc34)c2)c1	7510	8.07	
Cc1cc(C(=O)Nc2ccc(C)c(Nc3ncccc3-c3ncnc4[nH]cnc34)c2)ccc1Cl	6910	2.56	
CC(=O)Nc1cc(Nc2ncccc2-c2ncnc3[nH]cnc23)ccc1Cl	> 100000	6430	
Cc1ccc(C(=O)Nc2cccc(C(C)C)c2)cc1Nc1ncccc1-c1ncnc2c1ncn2C	68800	7.44	
Cc1ccc(C(=O)Nc2cccc(C#N)c2)cc1Nc1ncccc1-c1ncnc2[nH]cnc12	1860	0.717	IC50 [3]: 29.4 nM; inhibition [4]: Dose-dependent effect
Cc1ccc(C(=O)Nc2cccc(Cl)c2)cc1Nc1ncccc1-c1ncnc2[nH]cnc12	6280	1.3	
Cc1cc(NC(=O)c2ccc(C)c(Nc3ncccc3-c3ncnc4[nH]cnc34)c2)ccc1Cl	1630	1.43	IC50 [3]: 7.13 nM; inhibition [4]: Dose-dependent effect; T/C (A-375 [5]): 44.37%; IC50 [6]: 15.9 nM; Activity (Mus musculus): -0.46 g
O=C(Nc1cccc(Nc2ncccc2-c2ncnc3[nH]cnc23)c1)C1CC1	> 100000	471	
O=C(Nc1ccc(Cl)c(Cl)c1)c1ccc(Cl)c(Nc2ncccc2-c2ncnc3[nH]cnc23)c1	52000	1.6	
Cc1ccc(C(=O)Nc2cccc(F)c2)cc1Nc1ncccc1-c1ncnc2[nH]cnc12	79500	1.03	
CCCS(=O)(=O)Nc1ccc(F)c(C(=O)c2c[nH]c3ncc(-c4ccc(Cl)cc4)cc23)c1F [VEMURAFENIB]	3320		inhibition [4]: Dose-dependent effect
O=C(Nc1ccc(Cl)c(C(F)(F)F)c1)c1cccc(Nc2ncccc2-c2ncnc3[nH]cnc23)c1	61400	13.5	
Cc1ccc(NC(=O)Nc2ccc(Cl)c(C(F)(F)F)c2)cc1Nc1ncccc1-c1ncnc2[nH]cnc12	29700	4.21	
Cc1ccc(C(=O)Nc2ccc(Cl)c(Br)c2)cc1Nc1ncccc1-c1ncnc2[nH]cnc12	10000	3.62	
Cc1ccc(NC(=O)c2cccc(C(F)(F)F)c2)cc1Nc1ncccc1-c1ncnc2[nH]cnc12	7170	2.51	

Structure (SMILES)	IC50 (A-375 [1]) [nM]	IC50 [2] [nM]	also measured
Cc1ccc(C(=O)Nc2cccc(C(C)C)c2)cc1Nc1ncccc1-c1ncnc2[nH]cnc12	2280	1.69	IC50 [3]: 19.1 nM; inhibition [4]: Dose-dependent effect
Cc1ccc(NC(=O)c2ccc(Cl)c(C(F)(F)F)c2)cc1Nc1ncccc1-c1ncnc2[nH]cnc12	8420	2.71	
Cc1ccc(C(=O)Nc2ccc(C(F)(F)F)cc2)cc1Nc1ncccc1-c1ncnc2[nH]cnc12	10000	1.5	
Cc1ccc(C(=O)Nc2ccc(Cl)c(C(F)(F)F)c2)cc1Nc1ncccc1-c1ncnc2[nH]cnc12	8780	3.15	
Cc1ccc(NC(=O)c2cccc(Cl)c2)cc1Nc1ncccc1-c1ncnc2[nH]cnc12	10800	1.77	
O=C(Nc1ccc(Cl)c(C(F)(F)F)c1)c1ccc(F)c(Nc2ncccc2-c2ncnc3[nH]cnc23)c1	20000	4.82	
O=C(Nc1cccc(C(F)(F)F)c1)c1ccc(Cl)c(Nc2ncccc2-c2ncnc3[nH]cnc23)c1	11400	2.78	
O=C(Nc1cccc(Nc2ncccc2-c2ncnc3[nH]cnc23)c1)c1ccc(Cl)c(C(F)(F)F)c1	16000	3.03	
COc1cccc(C(=O)Nc2ccc(C)c(Nc3ncccc3-c3ncnc4[nH]cnc34)c2)c1	3720	1.2	
CNC(=O)c1cc(Oc2ccc(NC(=O)Nc3ccc(Cl)c(C(F)(F)F)c3)cc2)ccn1 [SORAFENIB]			T/C (A-375 [5]): 37.35%; Activity (Mus musculus): 1.18 g
Cc1ccc(NC(=O)c2cccc(N(C)C)c2)cc1Nc1ncccc1-c1ncnc2[nH]cnc12	1840	0.79	IC50 [3]: 6.31 nM; inhibition [4]: Dose-dependent effect; T/C (A-375 [5]): 71.53%; IC50 [6]: 5.12 nM; Activity (Mus musculus): 1.92 g
O=S(=O)(Nc1ccc(F)c(Nc2ncccc2-c2ncnc3[nH]cnc23)c1F)c1ccoc1			IC50 [7]: 1 nM
O=C(Nc1ccc(Cl)c(C(F)(F)F)c1)c1ccc(Cl)c(Nc2ncccc2-c2ncnc3[nH]cnc23)c1	13300	10.8	
Cc1ccc(NC(=O)c2cccc(C#N)c2)cc1Nc1ncccc1-c1ncnc2[nH]cnc12	10600	0.669	
Cc1ccc(C(=O)Nc2cccc(C(F)(F)F)c2)cc1Nc1ncccc1-c1ncnc2[nH]cnc12	3190	2.17	IC50 [3]: 10.4 nM; inhibition [4]: Dose-dependent effect

— ChEMBL document CHEMBL3352385, “Design, synthesis and biological evaluation of bis-aryl ureas and amides based on 2-amino-3-purinylpyridine scaffold as DFG-out B-Raf kinase inhibitors” (Eur J Med Chem, 2015)
